# Key:
# [1] = molecular target: T1, Leucine-rich repeat serine/threonine-protein kinase 2 (Homo sapiens, UniProt Q5S007, G2019S); assay: Inhibition of N-terminal GST-fused human LRRK2 G2019S mutant using fluorescein-labeled LRRKtide as substrate preincubated for 15 mins followed by substrate addition and measured after 1 hr by TR-FRET assay
# Method in brief: (§1)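 Purified truncated LRRK2, WT or G2019S, at 2 nM nominal was preincubated with inhibitor for 15 min. LRRKtide (0.4 μM) and ATP (25 μM) were then added for 1 h. The reaction was stopped with 10 mM EDTA plus 2 nM Tb-anti-pLRRKtide antibody, and TR-FRET was read. IC50 is the geometric mean of at least two independent experiments.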
# [2] = species: Homo sapiens; assay: Selectivity ratio of IC50 for inhibition of N-terminal GST-fused human wild type LRRK2 to IC50 for inhibition of N-terminal GST-fused human […] mutant; method in brief: as §1
# [3] = molecular target: T2, Leucine-rich repeat serine/threonine-protein kinase 2 (Homo sapiens, UniProt Q5S007); assay: Inhibition of N-terminal GST-fused human wild type LRRK2 using fluorescein-labeled LRRKtide as substrate preincubated for 15 mins followed by substrate addition and measured after 1 hr by TR-FRET assay; method in brief: as §1
# T2 sequence (Q5S007 whole entry, the tested form may be a part): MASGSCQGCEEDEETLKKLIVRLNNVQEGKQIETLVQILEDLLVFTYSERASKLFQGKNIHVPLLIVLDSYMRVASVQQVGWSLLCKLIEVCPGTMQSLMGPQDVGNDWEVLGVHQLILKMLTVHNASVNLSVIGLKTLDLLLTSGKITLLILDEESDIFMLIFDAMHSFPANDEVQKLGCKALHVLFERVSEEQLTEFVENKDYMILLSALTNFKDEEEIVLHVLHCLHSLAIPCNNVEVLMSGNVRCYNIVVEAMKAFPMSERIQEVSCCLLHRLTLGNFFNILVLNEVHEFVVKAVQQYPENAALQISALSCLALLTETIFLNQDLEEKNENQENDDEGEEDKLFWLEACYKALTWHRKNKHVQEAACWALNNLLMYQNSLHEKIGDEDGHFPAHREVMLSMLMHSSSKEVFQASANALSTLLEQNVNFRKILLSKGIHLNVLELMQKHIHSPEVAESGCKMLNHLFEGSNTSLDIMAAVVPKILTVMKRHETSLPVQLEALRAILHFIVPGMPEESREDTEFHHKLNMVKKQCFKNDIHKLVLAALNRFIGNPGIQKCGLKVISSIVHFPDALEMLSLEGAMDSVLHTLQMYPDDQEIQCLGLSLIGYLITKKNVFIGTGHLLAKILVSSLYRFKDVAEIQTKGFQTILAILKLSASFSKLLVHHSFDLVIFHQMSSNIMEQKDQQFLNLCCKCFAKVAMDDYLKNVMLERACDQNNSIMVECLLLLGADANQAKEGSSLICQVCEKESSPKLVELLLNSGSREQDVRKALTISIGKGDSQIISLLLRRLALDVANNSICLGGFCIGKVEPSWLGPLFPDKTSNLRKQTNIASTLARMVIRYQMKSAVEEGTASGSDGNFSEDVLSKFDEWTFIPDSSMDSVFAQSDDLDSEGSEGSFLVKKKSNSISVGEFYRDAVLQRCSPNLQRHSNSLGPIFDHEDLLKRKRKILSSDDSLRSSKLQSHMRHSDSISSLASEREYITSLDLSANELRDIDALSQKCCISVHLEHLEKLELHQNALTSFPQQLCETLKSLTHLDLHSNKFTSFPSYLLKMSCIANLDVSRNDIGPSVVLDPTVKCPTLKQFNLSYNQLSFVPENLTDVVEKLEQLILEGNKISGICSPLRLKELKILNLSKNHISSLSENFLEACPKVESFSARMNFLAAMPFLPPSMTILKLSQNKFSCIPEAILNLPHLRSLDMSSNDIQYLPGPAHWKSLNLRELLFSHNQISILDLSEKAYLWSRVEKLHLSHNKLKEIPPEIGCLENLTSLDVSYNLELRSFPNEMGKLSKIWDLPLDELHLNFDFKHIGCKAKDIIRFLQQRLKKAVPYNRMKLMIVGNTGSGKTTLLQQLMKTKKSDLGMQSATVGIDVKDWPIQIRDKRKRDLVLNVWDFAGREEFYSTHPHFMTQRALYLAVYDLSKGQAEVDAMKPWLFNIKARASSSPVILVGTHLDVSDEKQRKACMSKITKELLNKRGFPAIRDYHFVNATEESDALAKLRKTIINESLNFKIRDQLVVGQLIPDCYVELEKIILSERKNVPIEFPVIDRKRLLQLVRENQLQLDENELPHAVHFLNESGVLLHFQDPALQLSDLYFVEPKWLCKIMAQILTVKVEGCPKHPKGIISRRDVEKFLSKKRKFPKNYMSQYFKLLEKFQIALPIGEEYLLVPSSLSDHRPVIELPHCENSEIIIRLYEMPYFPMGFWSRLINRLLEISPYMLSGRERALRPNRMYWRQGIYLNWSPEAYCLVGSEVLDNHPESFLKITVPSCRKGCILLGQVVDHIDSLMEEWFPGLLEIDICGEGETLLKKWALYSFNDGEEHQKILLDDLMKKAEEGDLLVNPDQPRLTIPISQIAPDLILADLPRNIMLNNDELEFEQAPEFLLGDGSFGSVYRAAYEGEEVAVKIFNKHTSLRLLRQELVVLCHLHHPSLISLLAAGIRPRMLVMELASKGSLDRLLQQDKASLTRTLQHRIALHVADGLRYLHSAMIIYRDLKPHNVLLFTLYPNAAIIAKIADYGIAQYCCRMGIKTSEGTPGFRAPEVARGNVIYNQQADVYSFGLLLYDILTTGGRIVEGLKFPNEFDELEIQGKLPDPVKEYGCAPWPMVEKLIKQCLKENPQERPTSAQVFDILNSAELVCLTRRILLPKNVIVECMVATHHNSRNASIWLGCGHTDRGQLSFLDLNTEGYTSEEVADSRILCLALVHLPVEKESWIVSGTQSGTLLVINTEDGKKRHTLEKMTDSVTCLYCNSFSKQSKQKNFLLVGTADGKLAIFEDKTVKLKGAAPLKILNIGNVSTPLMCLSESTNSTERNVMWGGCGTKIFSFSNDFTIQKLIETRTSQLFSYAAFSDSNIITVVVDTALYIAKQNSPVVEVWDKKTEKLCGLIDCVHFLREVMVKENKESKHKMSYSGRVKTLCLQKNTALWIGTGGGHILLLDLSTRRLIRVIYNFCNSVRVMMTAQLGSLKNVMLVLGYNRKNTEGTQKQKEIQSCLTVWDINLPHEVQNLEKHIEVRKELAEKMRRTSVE
# [4] = molecular target: T2, Leucine-rich repeat serine/threonine-protein kinase 2; assay: Inhibition human wild type LRRK2 expressed in human HEK293 assessed as Rab10 substrate phosphorylation at Threonine 73 residue incubated for 2 hrs by immunoblotting analysis; assay type: cell-based
# Method in brief: (§2)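 HEK293 cells stably expressing WT or G2019S LRRK2 (100 000/well, EMEM with 1% FBS) were dosed about 24 h after plating, for 2 h. They were lysed in 1% SDS Tris buffer with protease and phosphatase inhibitors, and lysates were heated at 65 °C for 10 min. pThr73-Rab10, total Rab10, pS935 and total LRRK2 were quantified by immunoblot. IC50 is the geometric mean of at least two independent experiments.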
# [5] = molecular target: T2, Leucine-rich repeat serine/threonine-protein kinase 2; assay: Inhibition of human wild type LRRK2 expressed in HEK293 cells assessed as reduction in pSer935 phosphorylation incubated for 2 hrs by HTRF analysis; assay type: cell-based
# Method in brief: (§3)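 Stably transfected HEK293 cells expressing human WT or G2019S LRRK2 were seeded at 5K/well in DMEM with 1% serum on poly-D-lysine plates. Inhibitor in DMSO was added for 2 h at 37 °C. pS935 was detected by an HTRF kit. IC50 is the geometric mean of at least two independent experiments.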
# [6] = molecular target: T1, Leucine-rich repeat serine/threonine-protein kinase 2; assay: Inhibition of human LRRK2 G2019S mutant expressed in HEK293 cells assessed as reduction in pSer935 phosphorylation incubated for 2 hrs by HTRF analysis; assay type: cell-based; method in brief: as §3
# [7] = species: Homo sapiens; assay: Selectivity ratio of IC50 for inhibition of human wild type LRRK2 expressed in HEK293 cells assessed as reduction in pS1292 phosphorylation to IC50 for inhibition of human LRRK2 G2019S mutant expressed in HEK293 cells assessed as reduction in pS1292 phosphorylation; assay type: cell-based
# Method in brief: (§4)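 HEK293 cells stably expressing WT or G2019S LRRK2 (30−50K/well, DMEM with 1% serum) were treated for 2 h at 37 °C and lysed with phosphatase inhibitors. LRRK2 was captured on anti-LRRK2-coated MSD plates overnight at 4 °C. Detection used rabbit anti-pS1292 (1:400) and Sulfo-Tag anti-rabbit, with an electrochemiluminescence read-out. IC50 is the geometric mean of at least two independent experiments.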
# [8] = species: Homo sapiens; assay: Selectivity ratio of IC50 for inhibition of human wild type LRRK2 expressed in HEK293 cells to IC50 for inhibition of human LRRK2 G2019S mutant expressed in HEK293; assay type: cell-based; method in brief: as §2
# [9] = molecular target: T2, Leucine-rich repeat serine/threonine-protein kinase 2; assay: Inhibition of human wild type LRRK2 expressed in HEK293 cells assessed as reduction in pSer935 phosphorylation incubated for 2 hrs by immunoblotting analysis; assay type: cell-based; method in brief: as §2
# [10] = species: Homo sapiens; assay: Selectivity ratio of IC50 for inhibition human wild type LRRK2 expressed in human HEK293 assessed as Rab10 substrate phosphorylation at Threonine 73 residue to IC50 for inhibition of human LRRK2 G2019S mutant expressed in human HEK293 assessed as Rab10 substrate phosphorylation at Threonine 73 residue; method in brief: as §2
# [11] = species: Homo sapiens; assay: Selectivity ratio of IC50 for inhibition of human wild type LRRK2 expressed in HEK293 cells assessed as reduction in pSer935 phosphorylation to IC50 for inhibition of human LRRK2 G2019S mutant expressed in HEK293 cells assessed as reduction in pSer935 phosphorylation; assay type: cell-based; method in brief: as §3
# [12] = molecular target: T1, Leucine-rich repeat serine/threonine-protein kinase 2; assay: Inhibition human LRRK2 G2019S mutant expressed in human HEK293 assessed as Rab10 substrate phosphorylation at Threonine 73 residue incubated for 2 hrs by immunoblotting analysis; assay type: cell-based; method in brief: as §2
# [13] = molecular target: T1, Leucine-rich repeat serine/threonine-protein kinase 2; assay: Inhibition of human LRRK2 G2019S mutant expressed in HEK293 cells assessed as reduction in pSer935 phosphorylation incubated for 2 hrs by immunoblotting analysis; assay type: cell-based; method in brief: as §2
# [14] = molecular target: T1, Leucine-rich repeat serine/threonine-protein kinase 2; assay: Inhibition of human LRRK2 G2019S mutant expressed in HEK293 cells assessed as reduction in pS1292 phosphorylation incubated for 2 hrs by MSD analysis; assay type: cell-based; method in brief: as §4
# [15] = molecular target: T2, Leucine-rich repeat serine/threonine-protein kinase 2; assay: Inhibition of human wild type LRRK2 expressed in HEK293 cells assessed as reduction in pS1292 phosphorylation incubated for 2 hrs by MSD analysis; assay type: cell-based; method in brief: as §4
# T1 sequence (Q5S007 whole entry G2019S, the tested form may be a part): as the sequence (Q5S007 whole entry, the tested form may be a part) above, with G2019S counted along it
SMILES,IC50 [1] [nM],Ratio IC50 [2],IC50 [3] [nM],other results
CC(=O)N1C(C)=C(C(=O)Nc2ccc3[nH]ncc3c2)Cn2nnnc21,513,5,2540,–
CC1=C(C(=O)Nc2ccc3[nH]nc(-c4cc(N5CCOCC5)ncn4)c3c2)Cn2nnnc2N1C,0.4,2.2,0.88,–
CC1=C(C(=O)Nc2ccc3[nH]nc(Br)c3c2)Cn2nnnc2N1C,2.4,40,96,–
CC1=C(C(=O)Nc2ccc3[nH]cc(C)c3c2)Cn2nnnc2N1C,> 10000,–,> 10000,–
CC1=C(C(=O)Nc2ccc3[nH]ncc3c2)Cn2nnnc2N1C,32,16,509,–
CC1=C(C(=O)Nc2ccc3[nH]nc(-c4ccnc(N5CCOCC5)c4)c3c2)C(C)(C)n2nnnc2N1C,< 0.2,> 1.5,0.3,IC50 [4]: 473 nM; IC50 [5]: 145 nM; IC50 [6]: 1.1 nM; Ratio IC50 [7]: 34; Ratio IC50 [8]: 132; IC50 [9]: 259 nM; Ratio IC50 [10]: 101; Ratio IC50 [11]: 173; IC50 [12]: 4.7 nM; IC50 [13]: 1.5 nM; IC50 [14]: 1 nM; IC50 [15]: 33.7 nM
CC1=C(C(=O)Nc2ccc3[nH]nc(C(N)=O)c3c2)Cn2nnnc2N1C,6,21,125,–
CC1=C(C(=O)Nc2ccc3[nH]nc(-c4ccc(S(N)(=O)=O)cc4)c3c2)Cn2nnnc2N1C,< 0.2,> 3.5,0.7,–
CC1=C(C(=O)Nc2ccc3[nH]c(=O)[nH]c3c2)Cn2nnnc2N1C,240,> 36,> 8600,–
CC1=C(C(=O)N(C)c2ccc3[nH]ncc3c2)Cn2nnnc2N1C,> 10000,–,–,–
CC1=C(C(=O)Nc2ccc3[nH]nc(C)c3c2)C(C)(C)n2nnnc2N1C,0.8,190,152,–
CC1=C(C(=O)Nc2ccc3[nH]ncc3c2)[C@H](C)n2nnnc2N1C,94,3.2,302,–
CC1=C(C(=O)Nc2ccc3[nH]nc(-c4ccncc4)c3c2)Cn2nnnc2N1C,0.44,20,9,–
CC1=C(C(=O)Nc2ccc3[nH]ncc3c2)Cn2nnnc2N1CCN1CCOCC1,4650,1.3,6130,–
CC1=C(C(=O)Nc2ccn3cnc(C)c3c2)Cn2nnnc2N1C,1350,> 7.4,> 10000,–
CC1=C(C(=O)Nc2ccc3[nH]nc(-c4nc5ccccc5[nH]4)c3c2)Cn2nnnc2N1C,< 0.2,> 2.6,0.53,IC50 [5]: 3300 nM; IC50 [6]: 21 nM; Ratio IC50 [7]: 12; Ratio IC50 [8]: 157; IC50 [14]: 21 nM; IC50 [15]: 242 nM
CC1=C(C(=O)Nc2ccc3c(c2)CNC3=O)[C@@H](C)n2nnnc2N1C,32,53,1700,–
CC1=C(C(=O)Nc2ccc3[nH]ncc3c2)[C@@H](C)n2nnnc2N1C,1.64,43,71,IC50 [5]: > 10000 nM; IC50 [6]: 189 nM; Ratio IC50 [7]: 21; Ratio IC50 [8]: > 53; IC50 [14]: 104 nM; IC50 [15]: 2180 nM
CCC1=C(C(=O)Nc2ccc3[nH]ncc3c2)Cn2nnnc2N1C,244,2.2,534,–
CC1=C(C(=O)Nc2ccc3[nH]nc(C)c3c2)[C@H](C)n2nnnc2N1C,51,24,1220,–

SMILES,IC50 [1] [nM],Ratio IC50 [2],IC50 [3] [nM],other results
CC1=C(C(=O)Nc2ccc3[nH]nc(-c4ccnc(N5CCOCC5)c4)c3c2)[C@H](C)n2nnnc2N1C,< 0.2,> 5,1,–
CCN1C(C)=C(C(=O)Nc2ccc3[nH]ncc3c2)Cn2nnnc21,58,15,865,–
CC1=C(C(=O)Nc2ccc3c(c2)[nH]c(=O)n3C)[C@@H](C)n2nnnc2N1C,> 10000,–,> 10000,–
CC1=C(C(=O)Nc2ccc3[nH]nc(-c4ccnc(N5CCOCC5)c4)c3c2)[C@@H](C)n2nnnc2N1C,< 0.2,–,< 0.2,IC50 [5]: 65 nM; IC50 [6]: 2.4 nM; Ratio IC50 [7]: 18; Ratio IC50 [8]: 27; IC50 [14]: 1.2 nM; IC50 [15]: 20.9 nM
CC1=C(C(=O)Nc2ccc3[nH]ncc3c2)C(C)(C)n2nnnc2N1C,12,108,1300,–
CC1=C(C(=O)Nc2ccc3[nH]ncc3c2)Cn2nnnc2N1c1ccccc1,2.6,2.2,5.7,–
CC1=C(C(=O)Nc2ccc3[nH]ncc3c2)Cn2nnnc2N1C(=O)N(C)C,53,17,888,–
CCCC(=O)Nc1n[nH]c2ccc(NC(=O)C3=C(C)N(C)c4nnnn4C3)cc12,1190,> 8.4,> 10000,–
CC1=C(C(=O)Nc2ccc3[nH]nc(C)c3c2)Cn2nnnc2N1C,10,12,121,–
CC1=C(C(=O)Nc2ccc3[nH]nc(-c4ccncc4)c3c2)[C@@H](C)n2nnnc2N1C,< 0.2,–,< 0.2,IC50 [5]: 1140 nM; IC50 [6]: 14.7 nM; Ratio IC50 [7]: 22; Ratio IC50 [8]: 78; IC50 [14]: 12.1 nM; IC50 [15]: 272 nM
CC1=C(C(=S)Nc2ccc3[nH]ncc3c2)Cn2nnnc2N1C,15.3,15,–,–
CC1=C(C(=O)Nc2ccc3c(N)nccc3c2)[C@@H](C)n2nnnc2N1C,12,48,581,–
CC1=C(C(=O)Nc2ccc3[nH]nc(NC(=O)c4ccccc4)c3c2)Cn2nnnc2N1C,3,35,108,–
CC1=C(C(=O)Nc2ccc3c(c2)C(=O)NC3=O)[C@@H](C)n2nnnc2N1C,55,52,2840,–
CC1=C(C(=O)Nc2ccc3[nH]cnc3c2)Cn2nnnc2N1C,> 10000,–,> 10000,–
CC1=C(C(=O)Nc2ccc3c(c2)CC(=O)N3)Cn2nnnc2N1C,6370,> 1.6,> 10000,–
CN1C=C(C(=O)Nc2ccc3[nH]ncc3c2)Cn2nnnc21,> 10000,–,> 10000,–
CC1=C(C(=O)Nc2ccc3cnc(C)n3c2)Cn2nnnc2N1C,3120,> 3.2,> 10000,–
CC1=C(C(=O)Nc2ccc3[nH]nc(-c4ccnc(N5CCOCC5)c4)c3c2)Cn2nnnc2N1C,< 0.2,–,< 0.2,IC50 [5]: 377 nM; IC50 [6]: 8.3 nM; Ratio IC50 [7]: 8; Ratio IC50 [8]: 45; IC50 [14]: 9.2 nM; IC50 [15]: 74.4 nM
CC1=C(C(=O)Nc2ccc3[nH]c(=O)n(C)c3c2)[C@@H](C)n2nnnc2N1C,58,49.7,2870,–

# Source: ChEMBL document CHEMBL5244270, “Selective Inhibitors of G2019S-LRRK2 Kinase Activity” (J Med Chem, 2020)
